Compound activity (PubChem)
CHRM5 agonist: CHRM5 agonism in calcium assay; activation, % at 3 µM; hit rate 0.19% among 360,000; CHO-K1 hM5 cells, Fluo-8 calcium fluorescence; 0% DMSO wells, 100% maximal acetylcholine response; P08912;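 active means activation above the run's mean over test compounds plus 3 SD, cut at about 23% in these data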;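 further: signal is peak over basal fluorescence ratio across the kinetic read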
CHRM5 antagonist: antagonists of human muscarinic M5 receptor (CHRM5) | P08912 | CHO-hM5 cells, Fluo-8 calcium fluorescence, ACh EC80 | inhibition, % at 3 µM | hit rate 0.59% among 360,000 | AID 624040;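 active means inhibition above a per-plate cutoff, the mean of that plate's test compounds plus 3 SD, cut at about 27% in these data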;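 further: 0% = acetylcholine EC80 with DMSO and 100% = DMSO without agonist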
M4 PAM: positive allosteric modulators of human muscarinic M4 receptor; P08173; CHO-K1 hM4/Gqi5, Fluo-8 calcium fluorescence, ACh EC20; 0% = ACh EC20, 100% = maximal ACh; activation, % at 3 µM; hit rate 0.4% among 360,000;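 active means activation above its plate's cutoff, the mean activation of sample wells plus 3 SD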
Target sequence (P08173 whole entry, looked up): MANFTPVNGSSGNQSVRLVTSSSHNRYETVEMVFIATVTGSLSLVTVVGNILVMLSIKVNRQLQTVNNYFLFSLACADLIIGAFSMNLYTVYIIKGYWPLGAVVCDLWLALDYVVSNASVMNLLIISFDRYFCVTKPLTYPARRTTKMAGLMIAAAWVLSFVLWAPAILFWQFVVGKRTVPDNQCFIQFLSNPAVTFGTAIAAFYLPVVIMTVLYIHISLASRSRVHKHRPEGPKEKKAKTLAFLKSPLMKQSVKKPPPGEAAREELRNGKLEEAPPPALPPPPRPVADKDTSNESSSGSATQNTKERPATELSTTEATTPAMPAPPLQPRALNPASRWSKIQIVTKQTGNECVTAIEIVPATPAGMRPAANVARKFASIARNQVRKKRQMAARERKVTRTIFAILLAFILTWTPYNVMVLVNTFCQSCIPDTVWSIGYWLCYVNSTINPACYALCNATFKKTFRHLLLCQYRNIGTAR
CHRM4 agonist: agonists of human muscarinic M4 receptor (CHRM4) | P08173 | CHO-K1 hM4/Gqi5, Fluo-8 calcium fluorescence; vehicle 0%, full acetylcholine response 100% | activation, % at 3 µM | hit rate 0.14% among 360,000 | AID 624127;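 active means activation above the run mean over all test wells plus 3 SD, cut at about 32% in these data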;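 further: peak over basal fluorescence ratio per well then scaled between controls; 0% = DMSO wells and 100% = acetylcholine at EC100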
CHRM5 PAM: CHRM5 positive allosteric modulation; activation, % at 3 µM; CHO-K1 hM5, Fluo-8 calcium, ACh EC20 PAM; 0% = ACh EC20, 100% = ACh EC100; P08912; hit rate 0.3% among 360,000;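 active means activation above the run cutoff, the mean activation of all test compounds plus 3 SD, cut at about 18% in these data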
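Assay system: CHO-K1 hM5 cells. Also added: acetylcholine at EC20 concentration, added after compound. Dosing: 3 µM, single dose. Times: compound preincubation 140 s before EC20 acetylcholine addition. Signal: Fluo-8 calcium fluorescence. Measure: % activation relative to EC20 and EC100 ACh responses. Repeats: singlicate, one well per test compound.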
CHRM4 antagonist: CHRM4 antagonism in calcium assay | P08173 | CHO-hM4 cells, ACh EC80, Fluo-8 calcium fluorescence | inhibition, % at 3 µM | hit rate 0.73% among 360,000 | AID 624125;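 active means inhibition above its plate's cutoff, the mean inhibition of sample wells plus 3 SD, cut at about 27% in these data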;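 further: 0% = acetylcholine EC80 with DMSO and 100% = DMSO without agonist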
An asterisk follows results filed as active; ! = not active in a repeat. Compounds with a hit are over-represented: about 1.8% of the library has one in this group of screens.

SMILES	CHRM5 agonist	CHRM5 antagonist	M4 PAM	CHRM4 agonist	CHRM5 PAM	CHRM4 antagonist
Cc1ccccc1-n1ncc2c1CC(C)(C)CC2NC(=O)CCCN1CCCC1=O (configuration not stated)	0	6	-1	1	-2	0
CSCC[C@H](NC(=O)c1ccc2ccccc2c1)C(=O)N1CCC2(CC1)NCCc1[nH]cnc12	-6	27*	-13	0	-6	18
CCCCCCCC(O)CC(CC1CCCCC1)C(=O)NN (configuration not stated)	-4	-4	34*	1	13	15
CCOC(=O)c1ccc(NC(=S)N2CCC(O)CC2)cc1	-3	11	2	1	0	-7
CC1=CC(C)(C)N(C(=O)CNC2CCCC2)c2cc(C)ccc21	-15	37*	-27	0	-31	49*
O=C(NNS(=O)(=O)c1ccccc1Cl)c1nn(-c2ccc(F)cc2)ccc1=O	-3	12	7	1	-1	5
CCC(C(=O)NCc1cccs1)n1nc(C)n2c(cc3occc32)c1=O (configuration not stated)	1	-29	13	1	26*	-5
CC(OC(=O)c1cccc(O)c1)C(=O)N(C)Cc1ccccc1 (configuration not stated)	0	7	2	1	-6	5
CCCCCCCCCCOC(=O)Cn1c(COc2ccc(OC)cc2)[n+](C)c2ccccc21	-7	28*!	-13	1	-14	32*!
Cc1nc(NC(=O)c2ccco2)sc1-c1csc(Nc2ccc(Cl)cc2Cl)n1	47*	20	14	3	17	-12
O=C(CCc1nnc(-c2ccccc2)o1)c1ccc(Cl)cc1	0	6	33*	2	8	13
COc1ccc(N(CC(=O)NCc2ccc(Cl)cc2)S(=O)(=O)c2c(C)n[nH]c2C)cc1	-5	30*	-2	4	-9	-3
O=C(OCC(=O)N1CCN(C(=O)c2ccco2)CC1)c1cc(-c2cccc(Br)c2)nc2ccccc12	6	12	-23	9	-8	28*
COc1cc(C(=O)N/N=C(\C)c2ccc(NC(=O)Cc3ccccc3)cc2)ccc1O	-3	2	3	3	-5	-9
COc1ccccc1Cc1c(C2CCCCC2)nc2c3ccccc3ccn12	-3	1	1	-1	18*	-3
CCCCCNC(=O)C(c1cc2ccccc2o1)n1c(=O)c(-c2ccco2)nc2ccccc21 (configuration not stated)	0	-10	27*	1	8	-11
O=C(NCc1cccnc1)C(=O)C1C(=O)Nc2ccccc21 (configuration not stated)	4	-13	1	2	18*	-17
O=C(COC(=O)c1nc(Cl)ccc1Cl)Nc1ccc(Cl)cc1	-8	3	22*	4	-3	-9
CC1CCCCN1CC(=O)Nc1ccc(N2CCCCCC2)cc1 (configuration not stated)	-12	-3	-14	2	-7	5
CC1(C(=O)OCC(=O)NCCNC(=O)COC(=O)C2(C)CC2(Cl)Cl)CC1(Cl)Cl (configuration not stated)	0	7	-7	7	-6	-1
CN(Cc1ccccc1)C(=O)c1ccc(NC(=O)Cc2ccc([N+](=O)[O-])cc2)cc1	26*	2	-3	13	14	1
CC(C)C(=O)N1CCCC1(C)C(=O)Nc1cccc(Oc2ccccc2)c1 (configuration not stated)	2	6	6	0	4	-12
COc1ccc2[nH]c3c(c2c1)CC(C)NC3=O (configuration not stated)	0	0	4	0	1	-10
CC(C)CC(NS(=O)(=O)OCC(Cl)(Cl)Cl)c1ccccc1 (configuration not stated)	-8	12	-15	0	-24	30*
O=C(NC1CCCCC1)N1CCc2ccccc2C1	-6	7	-5	1	-3	1
SMILES	CHRM5 agonist	CHRM5 antagonist	M4 PAM	CHRM4 agonist	CHRM5 PAM	CHRM4 antagonist
O=C(c1ccccc1)c1ccc2ccccc2c1	0	14	2	-2	-8	-10
CCOc1ccc(-c2cc(C(=O)N3CCN(c4ccccn4)CC3)c3ccccc3n2)cc1	1	-1	-4	7	1	9
CCCCOC(=O)C1CN(c2ccccc2)N=C1C(=O)OCC (configuration not stated)	-6	-5	20*	-1	0	-8
CCCOC1CCCN(C(=O)c2cc(Cl)c(Cl)cc2C(=O)O)C1 (configuration not stated)	25*	5	-6	3	-11	9
C/C(=N/NC(=O)CNC(=O)c1ccccc1)c1ccc(C)cc1	-2	17	10	2	-6	-8
Cc1cc(SCCC(=O)O)nc2c(C)cccc12	-11	-3	3	1	33*	-9
CCOC(=O)N1CCC(NC(=O)c2cc3c(=O)[nH]c4ccccc4c3n2C)CC1	8	7	-1	2	-4	-5
O=C(Nc1nc(-c2ccccc2)cs1)c1ccco1	11	-8	-5	0	-1	7
COC(=O)C1=C(C)NC2=C(C(=O)CCC2)C1c1ccc(-c2ccsc2C(=O)OC)o1 (configuration not stated)	9	12	-29	37*	-12	4
CSC(=S)N/N=C/c1ccc(Br)cc1	-3	2	23*	2	-2	-16
CSc1sc(C(=O)N(C)C)c2c1S(=O)(=O)N(C)c1ccccc1-2	-4	2	-22	12	-5	-1
O=C(O)CCCNC(=O)c1ccc(NC(=O)Cc2ccc(Cl)cc2)cc1	7	-6	-4	12	-14	-7
COc1ccccc1NS(=O)(=O)c1ccc2oc(SC(C)C(=O)N3CCNC3=O)nc2c1 (configuration not stated)	11	13	-13	32*	-42	11
COC(=O)CSc1ncnc2c1sc1nc(N3CCOCC3)c3c(c12)CCCC3	-3	-2	4	1	-2	5
O=C1NC2(Nc3ccccc31)C(=O)Nc1ccc(Br)cc12 (configuration not stated)	-15	98*	-1	0	-30	-3
CCOc1cccc(-c2c(C(=O)N/N=C/c3cccs3)nnn2-c2nonc2N)c1	28*	-20	7	8	28*	-8
CN(C)CCNC(=O)C(c1ccccc1)c1ccccc1	-20	11	-5	1	-8	-4
